Only some compounds are listed: those with a hit (about 2.5% of all), similar ones and a draw of the others.
TDP2 absorb = TDP2 (human) inhibition, absorbance primary screen; O95551; recombinant TDP2, T5PNP hydrolysis, p-nitrophenol absorbance 415 nm; inhibition, % at 12.8 µM; hit rate 0.34% among 370,000;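 active means inhibition above the mean of all tested compounds plus 3 SD, set per campaign, cut at about 25% in these data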
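Material: recombinant human TDP2; quantity: TDP2 enzyme at 120 nM final; medium: Tris-HCl pH 7.5 with MgCl2; compound: single concentration, 12.8 µM nominal, with 1% DMSO; incubation: 2 h enzyme incubation at 37 °C; signal: epi absorbance; measure: percent inhibition; benchmarks: high control without enzyme, low control DMSO plus TDP2; repeats: singlicate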
Fh CTSL1 inh = counter-screen for PFM18AAP inhibitors: inhibitors of F. hepatica cathepsin L1 | recombinant F. hepatica cathepsin L1, Z-Leu-Arg-MCA fluorescence | inhibition, % at 5.96 µM | hit rate 0.49% among 300,000;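 active means inhibition above the mean of all tested compounds plus 3 SD, set per screening campaign, cut at about 17% in these data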
PAD4 FP inh = PAD4 (human) enzyme inhibition; Q9UM07; recombinant PAD4, RCA probe fluorescence polarization; inhibition, % at 6.36 µM; hit rate 0.41% among 330,000;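 active means percent inhibition above a cutoff equal to the mean of all tested compounds plus 3 SD, cut at about 15% in these data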
Target sequence (Q9UM07 whole entry, looked up): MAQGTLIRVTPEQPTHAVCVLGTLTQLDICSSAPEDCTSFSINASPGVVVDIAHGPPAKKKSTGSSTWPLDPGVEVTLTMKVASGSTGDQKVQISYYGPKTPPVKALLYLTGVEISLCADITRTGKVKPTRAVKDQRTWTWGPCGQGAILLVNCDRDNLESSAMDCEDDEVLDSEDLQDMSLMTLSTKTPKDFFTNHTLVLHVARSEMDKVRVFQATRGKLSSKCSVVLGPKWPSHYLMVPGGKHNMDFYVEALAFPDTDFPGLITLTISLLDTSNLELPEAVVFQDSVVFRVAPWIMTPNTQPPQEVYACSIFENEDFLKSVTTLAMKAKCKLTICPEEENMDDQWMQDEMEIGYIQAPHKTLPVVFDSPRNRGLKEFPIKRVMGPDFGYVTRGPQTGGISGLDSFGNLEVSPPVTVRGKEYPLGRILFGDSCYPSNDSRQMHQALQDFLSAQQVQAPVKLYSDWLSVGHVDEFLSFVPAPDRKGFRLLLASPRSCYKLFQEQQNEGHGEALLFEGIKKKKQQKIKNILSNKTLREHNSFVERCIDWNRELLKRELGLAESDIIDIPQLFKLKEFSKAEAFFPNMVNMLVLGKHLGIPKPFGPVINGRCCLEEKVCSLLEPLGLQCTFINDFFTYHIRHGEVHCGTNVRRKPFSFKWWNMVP
GSTO1 counter = blocks human GSTO1 in RBBP9 counter-screen; P78417; AID 1974; recombinant GSTO1, activity-based probe fluorescence polarization; inhibition, % at 5.96 µM; hit rate 1.1% among 300,000;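 active means inhibition above the campaign mean inhibition plus 3 SD, cut at about 35% in these data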
PRMT1 inh = PRMT1 (human) inhibition, primary screen; Q99873; recombinant PRMT1, activity-based probe fluorescence polarization; inhibition, % at 2.79 µM; hit rate 1.3% among 370,000;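 active means inhibition above about 21% made by adding two undisclosed values, limit read from the data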
PRMT1 inh conf = confirmation of human PRMT1 inhibitors; shares compounds with PRMT1 inh; recombinant His-PRMT1, activity-based probe fluorescence polarization; inhibition, % at 2.79 µM; hit rate 42% among 3,300; AID 687036;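 active means mean inhibition across replicates above the hit cutoff derived for the earlier primary screen, cut at about 22% in these data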
Of the large screens only hits and unclear results are named; the others gave an inactive call (follow-up assays come after a bar, where shown).

CC1CCCCC1NC(=O)COC(=O)c1c2c(nc3ccccc13)/C(=C/c1ccco1)CC2 (centres undefined)	none
COc1ccccc1-[n+]1c(C)cc(/C=C2\Sc3ccccc3N2C)cc1C	PRMT1 inh 26 | PRMT1 inh conf inactive
Cc1ccc(-c2cc(C(=O)Nc3ccccc3C)c3ccccc3n2)o1	PRMT1 inh 43.6 | PRMT1 inh conf inactive
NS(=O)(=O)c1ccc(-c2ccc(/C=C3\NC(=S)NC3=O)o2)cc1	PRMT1 inh 53.0 | PRMT1 inh conf 27.0
Cc1ccc(/C=N/Nc2cccc3cccnc23)c(O)c1	none
Cc1ccc(C2=NN=C(NC(=O)C(F)(F)F)SC2)cc1	PRMT1 inh 58 (no result: Fh CTSL1 inh, PAD4 FP inh, GSTO1 counter) | PRMT1 inh conf 61
Nc1[nH]c(C(=O)c2ccccc2)c(-c2ccc(Cl)cc2Cl)c1C(=O)NCCC1=CCCCC1	none (no result: Fh CTSL1 inh, PAD4 FP inh, GSTO1 counter)
CC1CCN(C2CC(=O)N(c3ccc(Br)cc3Br)C2=O)CC1 (centres undefined)	PRMT1 inh 64.3 | PRMT1 inh conf inactive
COC(=O)c1cc(-c2ccc(C)o2)nc2ccccc12	PRMT1 inh 42.1 | PRMT1 inh conf 23.8
CCNc1sc(C(=O)c2cccs2)c(N)c1C#N	PRMT1 inh 29.2 | PRMT1 inh conf inactive
CC1(C)Oc2ccc(C(=O)NC3CCCC3)cc2NC1=O	none (no result: Fh CTSL1 inh, PAD4 FP inh, GSTO1 counter)
Cc1ccsc1C(=O)NNC(=O)c1ccncc1	PRMT1 inh 31 (no result: Fh CTSL1 inh, PAD4 FP inh, GSTO1 counter) | PRMT1 inh conf inactive
CN(NC(=O)/C=C/C(=O)O)c1ncc(C(F)(F)F)cc1Cl	PRMT1 inh 35 | PRMT1 inh conf inactive
COc1ccc(N2C(=O)c3ccccc3C2O)cc1 (centres undefined)	none
O=C(COc1ccc(C(=O)c2ccc(F)cc2)cc1)NCc1ccc(F)cc1	none
O=c1cc(-c2ccccc2)nc2cc(-c3ccco3)[nH]n12	PRMT1 inh 30 | PRMT1 inh conf inactive
C=CCN(Cc1ccc2c(c1)OCO2)C(C#CCCCC)C(C)C (centres undefined)	none (no result: Fh CTSL1 inh, PAD4 FP inh, GSTO1 counter)
Cc1ccccc1N1CCN(C(=O)c2ccccc2NC(=O)/C=C\C(=O)O)CC1	PRMT1 inh 27 | PRMT1 inh conf inactive
Cc1nc2ccc(NC3=NCCCCC3)cc2s1	PRMT1 inh 61 | PRMT1 inh conf 37
COc1cccc(C2C(=O)c3ccccc3C2=O)c1	none
CC1CCN(CCCNS(=O)(=O)c2cc3c(cc2Br)CCN3C(=O)C2CC2)CC1	none (no result: Fh CTSL1 inh, PAD4 FP inh, GSTO1 counter)
O=C([C@@H]1C[C@H]1c1ccccc1)N1CC[C@H]2[C@H](CCCN2Cc2cc(F)cc(F)c2)C1	none (no result: Fh CTSL1 inh, PAD4 FP inh, GSTO1 counter)
Cc1cccc(NC(=S)NCC23C=CC(O2)C2C(=O)N(c4ccc(Cl)cc4)C(=O)C23)c1 (centres undefined)	PRMT1 inh 78 | PRMT1 inh conf 31
COCCN1C(=O)Cc2c1nc(N)c1c(N)nc(N3CCN(c4ccc(F)cc4)CC3)c(C#N)c21	PRMT1 inh 27 | PRMT1 inh conf inactive
CCOc1cc(N2CCOCC2)c(OCC)cc1NC(=O)COC(=O)c1ccccc1C	none
CN(C(=O)CSc1ccc2c(c1)OCCO2)c1ccccc1	none (no result: Fh CTSL1 inh, GSTO1 counter)
CCCN1CCS(=O)(=O)N(Cc2cn(Cc3ccc(F)cc3)nn2)C(C(=O)OC)C1 (centres undefined)	none (no result: Fh CTSL1 inh, PAD4 FP inh, GSTO1 counter)
O=C(CN1CCc2onc(-c3cccc(-n4cc(CO)nn4)c3)c2C1=O)N1CCOCC1	none (no result: Fh CTSL1 inh, PAD4 FP inh, GSTO1 counter)
CCCCCC(=O)NC1CCCCN(Cc2cccc(Cl)c2)C1=O (centres undefined)	none (no result: Fh CTSL1 inh, PAD4 FP inh, GSTO1 counter)
O=C(NCc1ccco1)c1cccnc1-c1nc2ccccc2s1	PRMT1 inh 41.6 | PRMT1 inh conf 46.1
CC(C)n1c(=O)[nH][nH]c1=S	PRMT1 inh 70 | PRMT1 inh conf 91
CCOC(=O)C(C)N1C(=O)S/C(=C\c2ccc(-c3ccccc3C(=O)O)o2)C1=O (centres undefined)	PRMT1 inh 29 | PRMT1 inh conf inactive
Oc1c(Br)cc(Br)cc1/C=N/Nc1ccc(Cl)nn1	none
O=C1c2sccc2-c2cccc3cccc1c23	none (no result: Fh CTSL1 inh, PAD4 FP inh, GSTO1 counter)
O=C1/C(=C/c2cccnc2)Sc2ccccc21	PRMT1 inh 46.5 | PRMT1 inh conf inactive
O=C1CC(N2CCC(c3nc4ccccc4[nH]3)CC2)C(=O)N1c1cccc(F)c1 (centres undefined)	PRMT1 inh 43.1 | PRMT1 inh conf inactive
CC1(OC(=O)C2CCCC2)C(=O)C=C2C=C(c3ccsc3)N(Cc3ccc4c(c3)OCO4)C=C2C1=O (centres undefined)	none
CCOC(=O)C1=C(CSc2nc(-c3ccccc3)ccc2C#N)OC(N)=C(C#N)C1c1ccc(OC)cc1 (centres undefined)	PRMT1 inh 48 | PRMT1 inh conf inactive
COc1ccc(S[C@]2(C(=O)N3CCCC3)CC(=O)N(C(=O)Nc3ccc(C)c(Cl)c3)[C@@H]2c2ccc(OC)cc2)cc1	none (no result: Fh CTSL1 inh, PAD4 FP inh, GSTO1 counter)
O=S1(=O)c2ccc(N3CCCC3)cc2Oc2ccccc2CN1Cc1cn(Cc2ccc(F)cc2)nn1	none (no result: Fh CTSL1 inh, PAD4 FP inh, GSTO1 counter)
COc1ccc(Cl)cc1NC(=O)CSc1sc2c(O)cc(=O)[nH]c2c1C#N	PRMT1 inh 29 | PRMT1 inh conf inactive
Cc1cc(O)c(C2=Nc3ccccc3SC(c3ccc(Cl)cc3)C2)c(=O)o1 (centres undefined)	PRMT1 inh 37 | PRMT1 inh conf inactive
CSc1ccccc1C(=O)NCC(c1ccco1)N1CCCCC1 (centres undefined)	none
S=C(Nc1ccccn1)c1ccccn1	PRMT1 inh 32 | PRMT1 inh conf inactive
Cc1ccc(-c2cc(C(=O)NCc3ccco3)c3ccccc3n2)o1	PRMT1 inh 48.2 | PRMT1 inh conf inactive
CC(=O)Nc1ccc(NC(=O)COC(=O)c2ccccc2SCC(=O)N2CCCC2)cc1	PRMT1 inh 29 | PRMT1 inh conf 24
C=CCn1c(SCC(=O)C(C)(C)C)nnc1-c1ccc(Cl)cc1	none (no result: Fh CTSL1 inh, PAD4 FP inh, GSTO1 counter)
COC(=O)[C@]1(CNC(C)=O)CC(=O)N(Cc2ccc(Cl)cc2)[C@@H]1c1ccc(OC)cc1	none (no result: Fh CTSL1 inh, PAD4 FP inh, GSTO1 counter)
CC(C)C[C@H](NS(=O)(=O)c1ccc(Br)cc1)C(=O)O	none
O=C(C=Cc1ccccc1)c1ccc([N+](=O)[O-])cc1	none (no result: Fh CTSL1 inh, PAD4 FP inh, GSTO1 counter)
COC(=O)[C@]12C[C@H](CC(=O)NCC3CCCCC3)C(=O)N(Cc3cccc4ccccc34)C1=C[C@H](C1CCCC1)O[C@@H]2C	none (no result: Fh CTSL1 inh, PAD4 FP inh, GSTO1 counter)
C(=N\Nc1nc2ccccc2[nH]1)/c1ccc2c(c1)OCO2	none (no result: Fh CTSL1 inh, PAD4 FP inh, GSTO1 counter)
CC[n+]1c(/C=C(/C)SC)sc2ccccc21	PRMT1 inh 96 | PRMT1 inh conf 24
COc1ccc(CN2C(=O)Cc3c2nc(N)c2c(N)nc(N4CCOCC4)c(C#N)c32)cc1	PRMT1 inh 25 | PRMT1 inh conf inactive
COc1cccc(C2=CC(=O)CC(c3ccco3)C2)c1 (centres undefined)	PRMT1 inh 31 | PRMT1 inh conf inactive
CC(=O)c1ccc(-n2c(C)ccc2-c2ccccc2)cc1	PRMT1 inh 33 | PRMT1 inh conf inactive
COc1ccc(NC(=O)c2sc(NC(=O)COc3ccccc3)nc2C)cc1	none
CCOC(=O)CC[C@H]1CC[C@]2(CCCN(C(=O)c3ccco3)C2)O1	none (no result: Fh CTSL1 inh, PAD4 FP inh, GSTO1 counter)
